A short description of the data set: Toxicity liver stage against HepG2, at 10uM. It is filed as cell-based. Also on record: test concentration 10 uM, cell line HepG2-A16-CD81EGFP. The conditions noted are these: human, HepG2-A16-CD81EGFP cells; read-out: INHIBITION
The method in brief:
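Uninfected HepG2-A16-CD81EGFP cells, 3 × 10^3 per well, 1536-well, plated on prespotted compound at 10 μM final, parasite-free screening media added to match infected plates; puromycin 10 μM positive, DMSO 0.5% negative; run in parallel with 48 h PbLuc assay at 37 °C, 5% CO2; viability by CellTiter-Glo luminescence, normalized to controls.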
For `O=C(NCc1cccnc1)[C@@H]1C[C@@H]2CCN(c3ncc(F)cn3)C[C@@H]2O1`, the cytotoxicity at 10 µM is -72.1%.
For `O=C(CN1CCCC1Cn1cncn1)Nc1ccc(Cl)cn1` (stereo unspecified), the cytotoxicity at 10 µM was -5.89%.
With `O=C(NCCC1CCN(CC(F)(F)F)CC1)C1COCCO1` (stereo unspecified), the cytotoxicity at 10 µM was 1.38%.
The figure for `CCCN1C[C@@H]2CC[C@H]1CN(C(=O)Cn1c(C)cc(C)nc1=O)C2` is -4.57%; for `Cc1ccc(C)c(OCc2cc(C(=O)N(C)Cc3cnn(C)c3)no2)c1` it is -6.12%; for `COCCN(C)C(=O)Nc1ccc2c(ccn2CC(=O)N(C)C)c1` it is 6.71%.
The figure for `CCC(NS(C)(=O)=O)c1ccccc1C` (stereo unspecified) is -43.2%.
Take `CC(c1nccs1)n1cc(-c2cc(CN3CCCCC3)cs2)nn1` (stereo unspecified): the cytotoxicity at 10 µM was 1.22%.
The figure for `C1=CCN(c2nc(CC3CC3)nc3c2CCN(C2CCOCC2)CC3)C1` is 0.0776%; for `CNS(=O)(=O)c1ccc(CCC(=O)NCc2cccc(OC)c2)cc1` it is -148%; for `CC(C)(C)c1csc(CNC(=O)C2NCCc3[nH]cnc32)n1` (stereo unspecified) it is -2.65%.
Regarding `CN1CCC(N(Cc2ccccc2)C(=O)c2nccn3ccnc23)CC1`, the cytotoxicity at 10 µM was 3.52%.
Take `Cc1cc(CN2CCN(C(=O)CCc3cccc(F)c3F)CC2)on1`: the cytotoxicity at 10 µM is -6.16%.
As for `CO[C@H]1CN(Cc2ccc(C)o2)[C@@H]2CCCO[C@H]12`, the figure is -144%; as for `CN1CCCC(CNS(=O)(=O)N2CCc3ccccc3C2)C1` (stereo unspecified), -4.32%.
Take `CCn1cc(CNc2ccc3nccnc3c2)cn1`: the cytotoxicity at 10 µM was 1.42%.
As for `COc1ccccc1OCCN1CCCC(c2cc(C(N)=O)[nH]n2)C1` (stereo unspecified), the figure is 3.71%; as for `Cc1nc(CN2CCOC(Cn3cccn3)C2)nc2ccccc12` (stereo unspecified), -24.8%.
As for `O=C1CN(C(=O)CSC2CCCc3ccccc32)CCN1` (stereo unspecified), the cytotoxicity at 10 µM was -9.45%.
As for `CC1CCCN(c2ccc(C(N)=O)cc2NC(=O)CC2=CCNCC2)C1` (stereo unspecified), the cytotoxicity at 10 µM is -46.3%.
As for `CNC(=O)c1cccc(C2CNCCN2C)c1` (stereo unspecified), the figure is 2.91%.
As for `Cc1cc(CN2CCC(c3ccnn3CCO)CC2)no1`, the figure is -11.2%; as for `O=C(NCCNc1ccccn1)NC1CCCC1`, -5.81%; as for `O=C(c1cc2c(F)cccc2[nH]1)N1CCCCC1Cn1cccn1` (stereo unspecified), -7.95%.
The figure for `C1CCC(c2nnc3sc(C4CCCO4)nn23)C1` (stereo unspecified) is 8.61%; for `Cc1cnn(CC2CCCN2CCc2nc3ccccc3c(=O)[nH]2)c1` (stereo unspecified) it is -5.79%; for `Cc1nc(-c2ncc(C(=O)NCCNc3ncccc3C)c(O)n2)cs1` it is -0.153%.
For `CC(C)Cc1cc(C(=O)N2CCC(Oc3cccnc3)CC2)n(C)n1`, the cytotoxicity at 10 µM was -0.423%.
As for `O=C(NCc1cccnc1-n1cncn1)c1cncc(Br)c1`, the figure is 10%; as for `CCn1cnnc1C1CCN(C(=O)c2cnn(C(C)(C)C)c2)CC1`, 4.78%.
The figure for `CC1CCN(C(=O)Cn2nc(Br)nc2Br)CC1` is -1.8%; for `CCN1CC(C(=O)NCc2cccc(SC)c2)CC1=O` (stereo unspecified) it is 4.68%; for `CCCC(O)CN1CC(C)(C)CN(C(=O)CCc2ccccc2)CC1=O` (stereo unspecified) it is -15.4%.
As for `CNC(=O)c1ccc(C(=O)N2CCCC(n3ccnc3)C2)cn1` (stereo unspecified), the figure is -8.89%; as for `COc1cc(N2CC[C@@H](O)[C@@H]2Cc2cccnc2)ncn1`, -77.9%; as for `COCCNC(=O)c1cc(-c2cc[nH]n2)n2ccccc12`, 10.4%.
For `COc1ccc(CC(=O)Nc2ccc3ncn(C)c(=O)c3c2)cc1`, the cytotoxicity at 10 µM was determined as 1.29%.
As for `COc1ccccc1C(=O)Nc1cc(CC(C)C)nn1C`, the figure is -12.5%.
As for `O=C(c1cnn2c1OCCC2)N1CCN(C(=O)C2CCCO2)CC1` (stereo unspecified), the figure is -6.19%.
The figure for `CC[C@H](C)[C@@H](CO)NC(C)Cc1ccccc1F` (stereo partly specified) is -7.36%.
For `CCN1CCN(S(=O)(=O)c2c[nH]c(C(C)C)n2)c2ccccc21`, the cytotoxicity at 10 µM is 4.65%.
As for `CS(=O)(=O)NC1(CCc2ccc(NC(=O)C3CC3)nc2)CCCCC1`, the figure is 6.56%; as for `CNc1cc(CCNC(=O)C2CCCC2)nc(-c2ccccn2)n1`, 1.76%; as for `Cc1c(CNC(=O)C2CCCCCN2C)oc2ccccc12` (stereo unspecified), 11.4%.
As for `CCCOCC(=O)NS(=O)(=O)c1ccc2c(c1)OCCO2`, the figure is -6.46%.
The figure for `O=C(CC1CCCC1)N1C[C@H](Oc2cccnc2)[C@H]2OCCC[C@H]21` is 3.82%; for `Cc1cccc(C)c1NC(=O)c1cc(S(N)(=O)=O)c(C)o1` it is -4.27%.
Consider `Cn1c(C2CC2)nc2c1CCN(CC(=O)NC1CCCCNC1=O)C2` (stereo unspecified), for which the cytotoxicity at 10 µM was 3.73%.
As for `Cn1cc(Cl)cc1C(=O)N1CCC2(CCCN(CC3CCC3)C2=O)C1` (stereo unspecified), the figure is 0.407%; as for `Cn1cnc(S(=O)(=O)NCC(O)c2ccc3c(c2)CCO3)c1` (stereo unspecified), -6.28%; as for `Cc1cc(C)c(CNC(=O)NCC(O)c2ccc(Cl)cc2)c(=O)[nH]1` (stereo unspecified), -7.03%.
The figure for `O=C(NCc1ccc2nonc2c1)C1CCN(C(=O)C2CCC2)CC1` is -8.61%; for `Fc1cccc(CNCC2Cn3nncc3CO2)c1` (stereo unspecified) it is 10.9%; for `COCCCN(Cc1ccncc1)c1cc(C)ncn1` it is 3.35%.
As for `CNC(=O)c1cccc(CN2CCC(N(C)Cc3ncc(C)o3)C2)c1` (stereo unspecified), the figure is -103%; as for `CC(=O)N1CCC(N2CCOC[C@H]2c2nc(-c3ccccc3)c[nH]2)CC1`, 1.74%; as for `Cc1nccn1[C@@H]1CC[C@@H](N(C)S(=O)(=O)c2cccc(F)c2)[C@H]1O`, -2.4%.
As for `CCNC(=O)N(C)C(c1cccc(F)c1)c1ccccn1` (stereo unspecified), the cytotoxicity at 10 µM was -11.6%.
The figure for `CCCS(=O)(=O)N[C@H]1CN(c2ncccc2C(N)=O)C[C@@H]1C(C)C` is 5.78%; for `O=C(c1cscn1)N1CCC2(CCN(Cc3nccs3)CC2)C1` it is -69%; for `CC(C)n1cc2cc(NC(=O)Cn3cnnn3)ccc2n1` it is -138%.
For `O=C(CSc1ncccn1)N1C[C@@H]2CC[C@H]1CN(Cc1ccncc1)C2`, the cytotoxicity at 10 µM is -13%.
The figure for `c1cnc(N2CCCC(c3n[nH]c4ncccc34)C2)nc1` (stereo unspecified) is -0.64%; for `C=Cn1cc(CN2CCN(CC3(c4ccccc4)CC3)CC2)c(C)n1` it is 1.78%.
The figure for `COCCN1C(=O)C2(CCC(C(=O)Nc3ccc(F)cc3)CC2)N=C1C` (stereo unspecified) is 9.7%; for `O=C(CCc1ccc(-n2cnnn2)cc1)Nc1ccncc1` it is -11.2%.
As for `CSc1ccc(C)c(C(=O)N2CCCC(n3cncn3)C2)c1` (stereo unspecified), the figure is -13.1%; as for `COc1cc(N2C[C@H]3CCN(CCN4CCCC4)C[C@H]3C2)ncn1`, 12%; as for `O=C(c1ccc(O)c(Cl)c1)N1CCC(c2n[nH]c(C3CC3)n2)CC1`, 6.91%.
For the molecule `O=C(CC1CC1)N1CCC2(CC1)CN(c1ncc(F)cn1)CCO2`, the cytotoxicity at 10 µM was -72.8%.
The figure for `O=C(c1cccc(Cl)c1F)N1CCOC2(CNCCOC2)C1` (stereo unspecified) is -2.06%.
